In ChEMBL document CHEMBL4513216, “Probing the Open Global Health Chemical Diversity Library for Multistage-Active Starting Points for Next-Generation Antimalarials” (ACS Infect Dis, 2020):

Assay: Toxicity liver stage against HepG2, at 10uM
Type: cell-based
Parameters: test concentration 10 uM, cell line HepG2-A16-CD81EGFP
Settings: human, HepG2-A16-CD81EGFP cells; read-out: INHIBITION
In short: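 Uninfected HepG2-A16-CD81EGFP cells, 3 × 10^3 per well, 1536-well, plated on prespotted compound at 10 μM final, parasite-free screening media added to match infected plates; puromycin 10 μM positive, DMSO 0.5% negative; run in parallel with 48 h PbLuc assay at 37 °C, 5% CO2; viability by CellTiter-Glo luminescence, normalized to controls.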

SMILES | cytotoxicity at 10 µM [%]
COc1cc(-n2cccc2)c(Cl)cc1C(=O)NS(C)(=O)=O | 0.872
Cc1ccc(C(CNC(=O)c2c(C)noc2C(C)C)N(C)C)cc1 (stereo unspecified) | -12.4
C[C@@H]1CN(C(=O)CCc2nncn2C)CC[C@@]1(O)C1CCC1 | -6.65
COC[C@]12COC[C@H]1CN(C(=O)C1CC(F)(F)C1)C2 | 5.83
Cc1nn(C)c(C)c1NC(=O)c1cccc(CN2CCS(=O)(=O)CC2)c1 | -15.8
CCCNC(=O)NCc1ccccc1NS(=O)(=O)c1ccccc1 | 10.3
c1cc(-c2ccc(CN3CCCC4(CCNC4)C3)s2)[nH]n1 (stereo unspecified) | -152
c1ccc(-c2nn3c(CN4CCOCC4)nnc3s2)nc1 | 9.9
Cc1cc(CN2CCC(CNC(=O)Cc3ccc(F)cc3)C2)[nH]n1 (stereo unspecified) | -139
O=c1[nH]c2ncccc2n1C1CCCC1 | 10.6
CN(C)c1cc(CNC(=O)c2cc(Cl)ccn2)ccn1 | -15
Cc1ccsc1-c1nnc(C2CCN(Cc3ccc(F)cc3)CC2)o1 | 4.58
Cc1cc(S(=O)(=O)N(CC(N)=O)CC(C)C)ccc1Br | -10.1
COCc1nc2cc(NCc3cc[nH]n3)ccc2o1 | 6.7
CCCN1CCC2(C1)c1ccccc1S(=O)(=O)N2Cc1ccccc1 (stereo unspecified) | 16.7
CCc1nc(C)c(CC(=O)N2CCC3(CC2)OCCCC3O)c(=O)[nH]1 (stereo unspecified) | 9.16
CCO[C@H]1CN(C)C[C@@H]1NC(=O)c1c[nH]nc1C1CCCCC1 | -5.56
CCCS(=O)(=O)N1C[C@@H]2COC[C@@H](Cc3nc(C)no3)[C@@H]2C1 | 6.34
Cn1nc(C(=O)NCc2ccccn2)c2c1CCS(=O)(=O)C2 | 7.21
CCC(C)[C@H](N)c1nnc(SCC(=O)Nc2cc(C)ccc2C)o1 (stereo partly specified) | -12.7
CN(C)C(=O)COCc1nnc2n1CCN(Cc1ccsc1)C2 | 7.16
Cc1cc(N2CCC(NC(=O)CCC3CCCO3)CC2)nc(C)n1 (stereo unspecified) | -8.21
OC(CN1CCN(Cc2ccc(F)c(F)c2)CC1)C1CC1 (stereo unspecified) | -22.2

SMILES | cytotoxicity at 10 µM [%]
O=C(c1cccnc1)N1CCn2nnc(COc3cccnc3)c2C1 | 3.34
COc1cc(C)nc(N2CCN(C(=O)c3ccoc3C)CC2)n1 | -21.8
COc1ccc2[nH]cc(C(=O)N3C[C@@H](O)[C@H](NS(C)(=O)=O)C3)c2c1 | -9.26
Cc1nc2c(C)cccc2cc1C(=O)N1CCC2(CCNCC2)CC1 | -8.37
Cc1c(S(=O)(=O)NC2CC2)cc2c(C)cc(=O)n3c2c1CCC3 | -1.95
Cc1occc1C(=O)NCC(O)c1ccc(Cl)s1 (stereo unspecified) | -16.4
Cc1nn(C)c(C)c1C(=O)N1CCOCC1CC(=O)c1ccco1 (stereo unspecified) | -11.4
COc1cc2c(cc1CNCc1ccnc(-n3cccn3)c1)OC(C)C2 (stereo unspecified) | 11.2
Cc1cccc(NCCNc2ccc(C#N)cn2)n1 | 18
CN1CCN(C(=O)CCC(=O)c2cccs2)Cc2ccccc21 | -57.8
CC(C)(C)CN1CCOC[C@H]1c1nc(-c2cccc(F)c2)c[nH]1 | -3.79
CC(=O)Nc1cccc(OCCNC(=O)N(C)Cc2ccco2)c1 | -9.29
CCCc1nnc(N2CCC(N3CCCC3)CC2)o1 | -16.3
Cc1ccc(S(=O)(=O)NCC2(O)CCOc3ccccc32)s1 (stereo unspecified) | 5.33
CCOC[C@@H]1CCC[C@@]12CN(Cc1nccs1)CCO2 | 1.77
Cc1ccc(OCC(O)CNC(=O)C2(c3ccc(F)cc3)CC2)cc1 (stereo unspecified) | 0.675
Cc1cnc(CCN(C)C(=O)c2ccc(O)nc2C)s1 | -1.56
COc1ccc(F)cc1C(=O)N1CC(c2ccncc2)C1 | -4.93
O=C(Cc1c(F)cccc1Cl)NC1CCCCNC1=O (stereo unspecified) | 1.91
CC(C)C[C@@H](C(N)=O)n1cc(-c2cncnc2)nn1 | 3.28
O=C(NC1CCN(c2snc3ccccc23)CC1)C1CCC1 | 4.5
Cc1cc2c(=O)n3c(nc2s1)CCN(C(=O)c1cn(C)nc1C)CC3 | -22.6
Cc1cc(N2CCN(C(=O)[C@@H]3C[C@H]4C=C[C@@H]3C4)CC2)cc(C)n1 | -7.62

SMILES | cytotoxicity at 10 µM [%]
COCC(=O)N1CCc2ccccc2C12CCNCC2 | -0.602
CN1CCN(S(=O)(=O)c2ccc(Sc3nccn3C)nc2)CC1 | 10.2
COCC(=O)N1CC[C@H]2C[C@H](c3nc(C)no3)O[C@@H]2C1 | -76.1
Cc1nc(C)n(CC2CCCCN2CC(=O)Nc2nncs2)n1 (stereo unspecified) | 4.62
O=C(c1ccc(F)c(Cl)c1)N1C[C@H]2CC[C@@H](C1)N(Cc1ccccc1)C2 | -8.28
CC(C)CSCCN1CCN(S(C)(=O)=O)CC1 | -3.66
Cn1cnc(S(=O)(=O)NCC2(O)CCOc3ccccc32)c1 (stereo unspecified) | 12
c1cnn(CC2CCN(c3nc(C4CC4)nc4c3CCNCC4)CC2)c1 | -2.84
CNC(=O)COC1COC2(CCN(Cc3cccnc3)CC2)C1 (stereo unspecified) | 6.53
CC(=O)N1CCC(NC(=O)c2cc(Cl)ccc2O)CC1 | 0.0966
CC(C)C(=O)N1CC[C@H]2N(C)CC[C@@]2(C(=O)N2CCCC2)CC1 | 5.5
Cn1ccnc1CN1CCN2C[C@H](Oc3cncnc3)C[C@H]2C1 | 8.71
Cc1noc(C)c1C(=O)NCC(c1ccsc1)N(C)C (stereo unspecified) | -14.2
CCc1nc(CNC(C)(CO)C2CCCCC2)no1 (stereo unspecified) | -13.1
COc1ccc(C(C)NC(=O)Cn2ccc(=O)n(C)c2=O)cc1OC (stereo unspecified) | -9.09
Cc1ccccc1CC(C)NCc1c(C)nn(C)c1N1CCOCC1 (stereo unspecified) | -13.1
CC(C)C1CN(S(C)(=O)=O)CCCN1Cc1ccc(F)cc1 (stereo unspecified) | 1.81
CC(=O)N1CCC1c1nc(-c2ccc(C)s2)no1 (stereo unspecified) | -1.78
CC1CCN(c2nc3ncc4c(c3c(=O)[nH]2)CC(C)(C)CC4=O)CC1 | 3.49
Cc1occc1C(=O)NCC(=O)NCCCOc1ccc(F)cc1 | -45.1
Cc1nc2sccn2c1CNc1ccc(C(=O)O)cc1 | 11.7
Cc1cnn(C2CN(CC(O)COc3ccc(C#N)cc3)C2)c1 (stereo unspecified) | 1.81
CCS(=O)(=O)Cc1csc(-c2ccc(S(C)(=O)=O)cc2)n1 | 8.8

SMILES | cytotoxicity at 10 µM [%]
Cc1cc(C)c2c(N(C)CC3COCCO3)ncnc2n1 (stereo unspecified) | -133
CC(=O)N1CCC[C@@H](NCc2ccc(F)cc2)[C@@H]1c1ccc(C)s1 | -22.1
Cc1occc1C(=O)N1CCC(C(O)c2ccc(Cl)cc2)CC1 (stereo unspecified) | -0.342
Cc1nnc(C(C)N2CCc3[nH]c4ccccc4c3C2)o1 (stereo unspecified) | -9.42
O=C(NCc1ccc(N2CC=CC2)cc1)Nc1nnc(C2CC2)s1 | 7.25
COc1ccc(CN2CCn3c(CNS(C)(=O)=O)nnc3C2)cc1 | 4.19
O=C(Nc1ccnn1C1CCCC1)c1ccc(NC2CC2)nc1 | 4.75
O=C(CCc1cc(O)no1)N1CCC(Cc2ccc(F)cc2)CC1 | -0.505
CC(C)n1nc2c(cc1=O)CN(CCOc1ccccc1C#N)CC2 | 13.7
C=C(C)COc1ccc(C(=O)NCCn2c(C)cc(C)nc2=O)cc1 | -4.83
Cc1ccc(N2CCO[C@H]3CN(CC4CC4)C[C@H]32)nn1 | -7.93
CCOC(C)c1nc(Cn2cc(C)cn2)cs1 (stereo unspecified) | 5.52
COC(=O)CN1CC2(CCNCC2)COc2ccccc2S1(=O)=O | -11.7
c1ccc(C2CCCN2C2CCSCC2)nc1 (stereo unspecified) | 9.03
CCN(CCOC)C(=O)CCc1scnc1C | -15.8
Cc1c(CN2CCOCC2)c(O)n(CCc2ccccc2)c(=O)c1C#N | 4.1
C=C(C)CN(CC)C(=O)c1cc(Cl)ccc1NS(C)(=O)=O | 7.17
CCC(CN1CCCCC1)NC(=O)C1(c2cccc(F)c2)CC1 (stereo unspecified) | 0.689
Cc1csc(NC(=O)c2cnc(C3CCCN3)cn2)n1 (stereo unspecified) | -41
Cc1ccnc(NC(=O)c2cncc(C3CCNCC3)n2)c1 | -9.48
CC(C)Oc1ncccc1CNC(=O)c1cc(C2CC2)on1 | -17.7
N#Cc1cccnc1N1CCCN(C(=O)CCc2cccs2)CC1 | -15.8
O=C(c1cc(C2CCCN(Cc3ccccn3)C2)no1)N1CCCC1 (stereo unspecified) | -18.9

SMILES | cytotoxicity at 10 µM [%]
CN(Cc1nnc(-c2ccco2)o1)Cc1nc2c(s1)CCCC2 | 1.13
CCOc1ccnc(NCc2nc(C)cc(C(F)(F)F)n2)n1 | -10.1
CN(Cc1nnc2n1CCC2)C(=O)c1ccc2c(c1)OCCCO2 | -8.68
O=c1cc(CN2CCCC2)nc2n1CCCN(Cc1ccco1)C2 | 4.01
NC(=O)C(NC1CCN(Cc2ccc(F)cc2)CC1)c1ccccc1 (stereo unspecified) | -5.4
CN1CC(c2n[nH]c(=O)n2-c2cccc(Cl)c2)CC1=O (stereo unspecified) | 3.24
CN(C)c1nc(N)nc(CN2CCC(c3nc4ccccc4o3)CC2)n1 | -6.9
COc1ncccc1C(=O)N1CCCC1c1c(C)n[nH]c1C (stereo unspecified) | 10.7
Cn1cc(CN2CCOC3(CCCN(c4cccc(F)c4)C3)C2)cn1 (stereo unspecified) | -77.1
OCc1csc(N2CCCC(CO)(Cc3cccc(Cl)c3)C2)n1 (stereo unspecified) | 8.87
CC(C)(C)CC(=O)N1CCC(n2cc(C3(O)CCCC3)nn2)CC1 | 8.64
CCCS(=O)(=O)N1CCC2(CC1)CC(Nc1ncccn1)CO2 (stereo unspecified) | -0.00726
COCCN1CCC2(CCN(Cc3ccc(OC)cc3)CC2)C1=O | 2.88
Cc1ccc2nc(C3CCCN3C(=O)c3cc(=O)[nH]c(=O)[nH]3)[nH]c2c1 (stereo unspecified) | 18.7
O=C(c1ccc2[nH]ccc2c1)N1CCCSCC1CN1CCCC1 (stereo unspecified) | 9.4
COc1cc(C(=O)O)ccc1OCC(=O)NCCc1ccccc1 | -10.6
Cc1ccc(-c2ncc(C(=O)NCCS(N)(=O)=O)s2)c(C)c1 | -10.7
O=C(Cn1ccnc1)N1CCCC(OCc2cccnc2)C1 (stereo unspecified) | 2.03
O=C(CCO)N1C[C@H]2CN(c3ccccc3)C(=O)[C@H]2C1 | 1.35
